# In the library only some 2% were active in any assay of this set; here they are far more common.
# PKA-R2B act = activators of PKA-R2B holoenzyme, primary screen, biochemical, fluorescence polarization, Cy5-IP20, human | cAMP-dependent protein kinase catalytic subunit beta (Homo sapiens) + cAMP-dependent … | PKA-R2B holoenzyme dissociation; R2B truncated from residue 108, S112A mutant; 0% DMSO only, 100% 113 µM cGMP | activation, % at 11.4 µM | 340,000 tested, 0.079% active | AID 504700, 2011;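 active means activation above a cutoff set at the mean over all compounds plus 3 SD, cut at about 18% in these data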;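 further: higher means more holoenzyme dissociation and a rise in polarization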
# CAL PDZ FP-1 = CAL PDZ peptide-binding inhibitors, primary screen, biochemical, fluorescence polarization, Cer-tagged CAL PDZ, HTS; Golgi-associated PDZ and coiled-coil motif-containing protein (Homo sapiens), Q9HD26; purified CAL PDZ, TMR-peptide fluorescence polarization, 1 h; inhibition, % at 20 µM; 330,000 tested, 0.02% active;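 active means highest replicate inhibition of at least 40%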;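 further: plate controls were DMSO neutral control wells for no effect and unlabeled competitor peptide control wells for full effect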
#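 Material: tagged CAL PDZ protein CerCALP, purified; buffer or medium: sodium phosphate/NaCl buffer pH 7.4 with TCEP, IgG, Thesit; also added: fluorescent TMR peptide probe; schedule: 1 h incubation at room temperature before polarization reading; technique: fluorescence polarization from S- and P-plane intensities, G-factor corrected; control set: unlabelled peptide and DMSO controls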
# PKA-R1A activ = activators of PKA-R1A holoenzyme, primary screen, biochemical, fluorescence polarization, Cy5-IP20, bovine R1A, mouse PKAc; PKA-R1A dissociation; scaled: DMSO 0%, 113 µM cGMP 100%; activation, % at 11.4 µM; 340,000 tested, 0.083% active; cAMP-dependent protein kinase type I-alpha regulatory subunit (Bos taurus) + …;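 active means percent activation above the mean of all tested compounds plus 3 SD, cut at about 19% in these data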;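 further: higher means more PKAc released from R1A so a rise in polarization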
# dFosB activator = activators of delta FosB homodimer, primary screen, biochemical, fluorescence polarization, TAMRA-CDK5 oligo, single point. activation, % at 25 µM. 340,000 tested, 0.99% active. purified delta FosB; percent of positive-control signal above neutral wells. Protein FosB (Mus musculus), P13346. AID 493131, 2011;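 active means mean activation above about 17%, with every replicate also reaching it, limit read from the data, passing the limit was not always enough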
# Target sequence (P13346 whole entry, looked up): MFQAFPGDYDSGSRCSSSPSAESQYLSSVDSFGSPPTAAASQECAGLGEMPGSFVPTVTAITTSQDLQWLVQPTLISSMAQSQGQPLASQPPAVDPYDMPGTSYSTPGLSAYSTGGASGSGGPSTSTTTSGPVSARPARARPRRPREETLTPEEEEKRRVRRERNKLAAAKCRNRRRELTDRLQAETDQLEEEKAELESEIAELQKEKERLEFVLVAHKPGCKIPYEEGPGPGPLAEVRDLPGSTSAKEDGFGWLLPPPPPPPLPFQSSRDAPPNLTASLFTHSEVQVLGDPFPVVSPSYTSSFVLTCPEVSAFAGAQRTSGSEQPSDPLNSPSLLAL
# CAL PDZ FP-2 = untagged CAL PDZ binding inhibitors, primary screen, biochemical, fluorescence polarization, HTS | AID 602252, 2012 | Golgi-associated PDZ and coiled-coil motif-containing protein (Homo sapiens), Q9HD26 | purified CAL PDZ, TMR-peptide fluorescence polarization, 1 h | inhibition, % at 24.9 µM | 300,000 tested, 0.92% active;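 active means mean inhibition of at least 30% with at least half of replicates also reaching 30%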;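 further: 0% = DMSO neutral control and 100% = excess unlabeled competitor peptide PRC23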
# NTR1 agonist = agonists of human NTR1, primary screen, imaging, U2OS cells, beta-arrestin-GFP, high content | Neurotensin receptor type 1 (Homo sapiens), P30989 | NTR1-U2OS beta-arrestin-GFP spot imaging, agonist mode | activation, % at 20 µM | 330,000 tested, 0.17% active | AID 493036, 2011;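 active means activation at or above 40% of the spot to cytoplasm intensity ratio, with at least 20 cells analyzed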;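 further: 0% = DMSO without peptide and 100% = 100 nM NTR1 peptide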
# Target sequence (P30989 whole entry, looked up): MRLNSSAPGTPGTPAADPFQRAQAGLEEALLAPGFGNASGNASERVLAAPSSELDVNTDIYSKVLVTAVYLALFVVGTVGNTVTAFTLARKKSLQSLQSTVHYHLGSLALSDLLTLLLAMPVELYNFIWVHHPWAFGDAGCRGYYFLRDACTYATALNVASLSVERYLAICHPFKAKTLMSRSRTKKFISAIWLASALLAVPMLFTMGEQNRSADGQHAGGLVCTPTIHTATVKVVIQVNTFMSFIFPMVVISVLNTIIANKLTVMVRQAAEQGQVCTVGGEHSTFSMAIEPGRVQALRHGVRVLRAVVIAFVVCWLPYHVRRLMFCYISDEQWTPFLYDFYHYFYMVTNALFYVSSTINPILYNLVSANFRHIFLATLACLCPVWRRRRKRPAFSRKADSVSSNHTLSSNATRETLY
# R2B FP artifact = fluorescence polarization artefacts, biochemical, artefact control for PKA-R2B activator project; shares compounds with PKA-R2B act; FP artifact counterscreen; activation, % at 11.4 µM; 270 tested, 6% active; in the data active means activation above about 20%;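 further: Cy5 labelled IP20 peptide probe with compound but no PKA protein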
# PKA-R2B confirm = activators of PKA-R2B holoenzyme, confirmation, biochemical, fluorescence polarization, human. shares compounds with PKA-R2B act. PKA-R2B complex, activation. activation, % at 11.4 µM. 270 tested, 9% active. AID 504797, 2011; in the data active means activation above about 19%
# R1A FP artifact = FP signal interference without PKA proteins, confirmation, artefact control for PKA-R1A activator project, biochemical, fluorescence polarization, triplicate; AID 504799, 2011; 280 tested, 7% active; activation, % at 11.4 µM; Cy5-IP20 peptide alone, fluorescence polarization artifact counterscreen; shares compounds with PKA-R1A activ;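 active means mean activation over triplicate runs exceeds the adjusted cutoff derived for the parent primary screen, cut at about 19% in these data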;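 further: no PKA protein present so any polarization rise reflects compound interference; 0% = tracer peptide mix alone and 100% = mix with added PKA catalytic subunit; higher means stronger polarization artifact and likely false positive in parent screen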
# PKA-R1A confirm = activators of PKA-R1A holoenzyme, confirmation, biochemical, fluorescence polarization, Cy5-IP20, triplicate; shares compounds with PKA-R1A activ; PKA-R1A holoenzyme dissociation; activation, % at 11.4 µM; 280 tested, 9% active; AID 504800, 2011;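 active means mean activation over replicate wells exceeds the adjusted hit threshold taken from the earlier primary screen, cut at about 20% in these data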;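 further: 0% = holoenzyme mix with DMSO only and 100% = cGMP-activated control wells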
# * marks the source's active call; other numbers are inactive results; . = no result given.
SMILES,PKA-R2B act,CAL PDZ FP-1,PKA-R1A activ,dFosB activator,CAL PDZ FP-2,NTR1 agonist,R1A FP artifact,PKA-R1A confirm,others
Cc1ccccc1COc1ccc2oc(C)c(C(=O)O)c2c1,41.9*,-3.2,43.2*,-7.1,0.2,2.1,59.6*,67.2*,R2B FP artifact=59.6*;PKA-R2B confirm=69.7*
Cc1cccc(NC(=O)c2sc(C)nc2C)c1,3.0,-0.3,19.0*,-6.1,-1.5,-1.1,0.1,1.4,
N#Cc1sc(NCc2ccccc2)nc1Cl,3.4,-4.2,2.4,1.1,-2.5,0.7,.,.,
CC1CCC2(CC1)NC(=S)N(c1ccccc1)N2 (centres undefined),-6.4,-1.4,19.4*,-2.5,-3.0,8.8,-0.8,-1.6,
Nc1ccc(Br)cc1C(=O)O,11.7,-2.4,-11.7,-3.1,-1.6,0.3,.,.,
O=S(=O)(Nc1cccc(-n2cnnn2)c1)c1ccc(F)cc1,-5.5,-2.0,-9.4,-5.6,-1.1,-1.0,.,.,
CCOc1ccccc1Nc1nc(N)nc(CSc2nncn2C)n1,10.8,-0.5,20.8*,-1.3,1.1,-0.6,0.1,2.6,
Cc1nn(CC(=O)NC(C)c2ccccc2)c(=O)c2ccccc12 (centres undefined),-12.8,0.3,8.9,-3.6,-3.2,1.8,.,.,
COC(=O)Cc1cc(=O)n2[nH]cnc2n1,18.7*,-0.2,-0.9,0.3,-3.8,-1.6,.,.,R2B FP artifact=2.6;PKA-R2B confirm=-1.9
COc1ccc(NC(=O)Cc2c(C)n(C(=O)c3ccc(Cl)cc3)c3ccc(OC)cc23)cc1,-12.1,-1.7,-9.9,-6.7,-3.2,-0.3,.,.,
CCCC1Nc2ccc(C(=O)O)cc2C2C=CCC12 (centres undefined),19.3*,-0.9,22.9*,-3.6,.,.,21.4*,23.9*,R2B FP artifact=21.4*;PKA-R2B confirm=19.9*
CC1(c2nc3ccccc3cc2C#N)OCCO1,-0.4,.,-3.7,.,.,.,.,.,
Cc1cccn2c(CN[C@@H]3CCCC[C@H]3c3ccccc3)c(C(=O)N3CCOCC3)nc12,3.9,0.0,19.0*,-3.6,-5.4,-1.8,7.3,4.3,
CCNc1c(NC(=O)COc2ccc(Cl)cc2)c(=O)oc2ccccc12,-4.4,-0.8,-10.8,0.9,.,0.0,.,.,
CN(C)C(=O)c1cc(C(=O)c2ccccc2F)c[nH]1,4.8,-0.9,5.3,1.1,0.4,0.8,.,.,
CCn1cc([N+](=O)[O-])c(C(=O)Nc2c(C)nn(Cc3cccc(F)c3)c2C)n1,4.2,-0.9,19.3*,3.2,-0.9,3.2,6.3,2.6,
COc1ccc(N(CC(=O)NCCSc2ccccn2)S(=O)(=O)c2ccccc2)cc1OC,4.8,-4.0,20.7*,-9.2,-4.0,0.5,1.2,0.8,
COc1ccc(CN(C)CC(=O)NC(=O)NCc2ccccc2)cc1OC,-5.1,-4.5,20.9*,-9.7,-8.2,1.6,-0.6,-0.9,
CCN1C(=O)/C(=C/N(C)C)c2ccccc21,5.9,0.5,19.1*,-0.3,.,-0.2,1.2,5.0,
COC(=O)c1cn(NC(=O)Cc2ccc(OC)c(OC)c2)c(=O)c2ccccc12,-7.9,0.0,2.8,-4.0,6.4,-1.8,.,.,
COc1ccccc1C(CNC(=O)c1ccc(S(=O)(=O)N2CCCCC2)cc1)N(C)C (centres undefined),6.2,-0.3,2.3,-0.2,1.1,-0.7,.,.,
CCOC(=O)c1nnn(-c2ccccc2C#N)c1C,0.6,1.1,20.0*,-10.9,-2.0,-5.5,-0.7,-0.7,
COCCNC(=O)c1cc(-c2ccc3c(c2)OCO3)on1,18.4*,0.2,6.8,-4.3,0.8,-0.2,.,.,R2B FP artifact=-1.9;PKA-R2B confirm=0.6
COc1cccc(-c2cc(C(=O)Nc3ccncc3)c3ccccc3n2)c1,3.4,-4.0,-5.0,-18.8,-0.2,1.5,.,.,
C[C@@H]1CN(S(=O)C(C)(C)C)[C@@H](CCO)/C1=C\c1ccccc1 (some centres undefined),-9.1,-1.2,-0.5,5.5,-5.3,.,.,.,
SMILES,PKA-R2B act,CAL PDZ FP-1,PKA-R1A activ,dFosB activator,CAL PDZ FP-2,NTR1 agonist,R1A FP artifact,PKA-R1A confirm,others
CCC1=NN2C(=N)/C(=C/c3ccc(OS(=O)(=O)c4ccccc4)cc3)C(=O)N=C2S1,28.9*,-3.0,22.1*,-13.4,-2.0,2.4,22.8*,28.5*,R2B FP artifact=22.8*;PKA-R2B confirm=22.8*
CC(=O)Nc1ccc(S(=O)(=O)NCC2CCC(C(=O)NC(C)c3ccc4c(c3)OCCO4)CC2)cc1 (centres undefined),.,.,.,.,.,1.6,.,.,
O=C(CSc1ccc(-c2ccncc2)nn1)N1CCCCC1,-6.2,-1.3,18.8*,-9.2,-0.4,-2.2,-0.2,7.9,
CCOC(=O)C1=NNC(C(=O)c2ccc(OC)cc2)C1c1ccccc1 (centres undefined),-6.5,-1.0,19.9*,-7.6,2.9,0.7,5.1,4.5,
O=C(CSc1nnnn1-c1ccccc1)Nc1nsc(-c2ccccc2)n1,-0.3,-3.0,-13.8,2.4,-4.4,5.2,.,.,
Cc1cc(NCCCCCCCNc2cc(C)nc3cc([N+](=O)[O-])ccc23)c2ccc([N+](=O)[O-])cc2n1,2.9,-1.0,8.9,-6.3,-3.2,.,.,.,
CCCCNc1ccc(C(CC(N)=O)NC(=O)Cc2cccc3ccccc23)cc1[N+](=O)[O-] (centres undefined),-13.8,-1.0,-12.6,0.1,3.3,-0.5,.,.,
O=C(Nc1ccc(C(=O)N2CCCCC2)cc1)c1ccc([N+](=O)[O-])cc1,-6.2,0.1,-6.4,2.5,-0.1,0.6,.,.,
CCc1cc(Cn2nc(-c3ccccc3C)cc2C(=O)O)on1,-3.4,-0.2,19.0*,3.1,0.4,3.1,-0.5,-2.3,
